For 16 compounds, inhibition and IC50 results are on record in ChEMBL document CHEMBL4130621, “Structure-Activity Relationship Studies with Tetrahydroquinoline Analogs as EPAC Inhibitors” (ACS Med Chem Lett, 2017).

Experiment [1] concerns the target T1, Rap guanine nucleotide exchange factor 3 (Homo sapiens) (UniProt O95398).
T1 sequence (whole entry): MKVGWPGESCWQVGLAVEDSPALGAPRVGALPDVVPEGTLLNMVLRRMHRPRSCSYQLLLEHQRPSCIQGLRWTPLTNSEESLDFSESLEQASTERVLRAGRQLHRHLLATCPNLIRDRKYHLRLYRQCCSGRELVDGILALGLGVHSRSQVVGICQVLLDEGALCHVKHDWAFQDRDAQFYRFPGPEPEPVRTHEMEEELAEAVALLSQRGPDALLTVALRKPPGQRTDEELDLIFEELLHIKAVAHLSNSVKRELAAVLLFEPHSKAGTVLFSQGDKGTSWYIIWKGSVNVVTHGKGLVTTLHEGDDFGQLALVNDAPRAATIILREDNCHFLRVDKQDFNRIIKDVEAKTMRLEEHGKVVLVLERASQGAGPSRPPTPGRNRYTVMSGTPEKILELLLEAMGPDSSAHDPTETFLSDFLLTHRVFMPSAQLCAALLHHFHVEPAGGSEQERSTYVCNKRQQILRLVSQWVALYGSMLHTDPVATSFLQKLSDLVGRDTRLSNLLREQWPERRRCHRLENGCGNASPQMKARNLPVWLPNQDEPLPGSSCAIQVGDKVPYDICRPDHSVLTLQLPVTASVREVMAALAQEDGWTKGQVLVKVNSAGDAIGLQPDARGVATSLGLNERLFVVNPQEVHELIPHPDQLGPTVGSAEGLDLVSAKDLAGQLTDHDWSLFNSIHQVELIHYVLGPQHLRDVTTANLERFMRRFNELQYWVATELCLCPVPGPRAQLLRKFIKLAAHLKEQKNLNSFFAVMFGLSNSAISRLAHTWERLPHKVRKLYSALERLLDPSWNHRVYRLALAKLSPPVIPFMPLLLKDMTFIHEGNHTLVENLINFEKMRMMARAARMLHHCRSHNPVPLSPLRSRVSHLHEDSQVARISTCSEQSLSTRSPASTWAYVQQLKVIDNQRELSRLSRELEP
Briefly: Inhibition of recombinant human GST-tagged EPAC1 (149 to 881 residues) expressed in Escherichia coli Rosetta 2(DE3) assessed as reduction in guanine nucleotide exchange activity at 50 uM using BODIPY-labeled GDP loaded Rap1A by fluorescence assay relative to control. In outline: (§1)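 EPAC1 was stimulated with the analog present at 10 or 50 μM. Activity was then measured as guanine nucleotide exchange factor activity toward Rap1 in a BODIPY-GDP-based assay, used as a screen.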

For experiment [2], the target named is T1, Rap guanine nucleotide exchange factor 3 (Homo sapiens). The experiment can be described thus: Inhibition of recombinant human GST-tagged EPAC1 (149 to 881 residues) expressed in Escherichia coli Rosetta 2(DE3) assessed as reduction in guanine nucleotide exchange activity at 10 uM using BODIPY-labeled GDP loaded Rap1A by fluorescence assay relative to control. The method, boiled down: as §1

In experiment [3] the target is T2, Rap guanine nucleotide exchange factor 3 (Homo sapiens, UniProt O95398).
T2 sequence (O95398 whole entry): T1 sequence (whole entry)
Briefly: Inhibition of recombinant human GST-tagged EPAC1 (149 to 881 residues) expressed in Escherichia coli Rosetta 2(DE3) assessed as reduction in guanine nucleotide exchange activity using BODIPY-labeled GDP loaded Rap1A by fluorescence assay.

The target in experiment [4] is Rap guanine nucleotide exchange factor 4 (Homo sapiens, UniProt Q8WZA2). Briefly: Inhibition of recombinant human GST-tagged EPAC2 expressed in Escherichia coli Rosetta 2(DE3) assessed as reduction in guanine nucleotide exchange activity using BODIPY-labeled GDP loaded Rap1A by fluorescence assay.
Chain of Rap guanine nucleotide exchange factor 4 (Q8WZA2 whole entry): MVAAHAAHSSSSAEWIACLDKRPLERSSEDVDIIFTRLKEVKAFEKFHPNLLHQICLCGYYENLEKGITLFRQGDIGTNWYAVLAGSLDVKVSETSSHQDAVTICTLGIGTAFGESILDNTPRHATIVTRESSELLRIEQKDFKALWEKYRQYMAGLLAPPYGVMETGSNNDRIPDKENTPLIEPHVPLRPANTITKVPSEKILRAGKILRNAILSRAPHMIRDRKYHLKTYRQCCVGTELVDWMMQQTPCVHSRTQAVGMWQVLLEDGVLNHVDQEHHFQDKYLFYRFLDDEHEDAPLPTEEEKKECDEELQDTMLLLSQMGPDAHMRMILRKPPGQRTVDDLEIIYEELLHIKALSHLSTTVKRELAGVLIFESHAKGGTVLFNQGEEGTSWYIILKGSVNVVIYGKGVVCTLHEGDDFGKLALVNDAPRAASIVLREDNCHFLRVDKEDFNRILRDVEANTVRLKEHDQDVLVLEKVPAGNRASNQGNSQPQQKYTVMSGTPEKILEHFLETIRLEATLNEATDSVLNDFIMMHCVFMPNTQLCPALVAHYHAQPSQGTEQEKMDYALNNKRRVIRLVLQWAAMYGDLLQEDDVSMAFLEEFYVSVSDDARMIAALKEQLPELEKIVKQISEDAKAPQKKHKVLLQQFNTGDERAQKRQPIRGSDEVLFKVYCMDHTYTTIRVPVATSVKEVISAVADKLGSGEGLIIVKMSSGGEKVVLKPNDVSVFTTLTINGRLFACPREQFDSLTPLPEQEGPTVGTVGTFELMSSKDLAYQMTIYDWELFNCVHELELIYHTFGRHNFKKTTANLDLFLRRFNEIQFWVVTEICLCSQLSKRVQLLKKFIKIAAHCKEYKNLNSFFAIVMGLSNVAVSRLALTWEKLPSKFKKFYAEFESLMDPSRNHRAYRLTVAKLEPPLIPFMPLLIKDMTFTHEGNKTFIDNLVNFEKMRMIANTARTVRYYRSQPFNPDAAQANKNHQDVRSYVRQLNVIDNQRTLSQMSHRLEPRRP

What is called inhibition is the drop in the measured response relative to a control, in per cent. By IC50 is commonly meant the concentration needed to halve the response being measured.

Molecules are shown by their SMILES. Calls of active or inactive are those of the source. The rule behind the calls is not given here.

For the compound `CC(=O)N1c2cc(Br)c(F)c(Br)c2CCC1C` (centres undefined), the inhibition in experiment [1] came to 26.2%; in experiment [2] it was 8.7%. With `C[C@@H]1CCc2c(cc(Br)c(F)c2Br)N1C=S`, the IC50 in experiment [3] stood at 17.6 µM. For the compound `CC1CCc2cc(F)ccc2N1C=O` (centres undefined), the inhibition worked out at 5% in experiment [1] and 5.3% in experiment [2].

`C[C@H]1CCc2c(cc(Br)c(F)c2Br)N1C=O`: the IC50 in experiment [4] turned out to be 17.1 µM; in experiment [3] it was 31.3 µM. Regarding `C[C@H]1CCc2c(cc(Br)c(F)c2Br)N1`, the inhibition result in experiment [2] is “Active”. Regarding `CC1CCc2c(cc(Br)c(F)c2Br)N1` (centres undefined), the inhibition in experiment [1] was determined as 74.1%; in experiment [2], 40.8%. On to `CC1CCc2c(Br)c(F)c(Br)c(Br)c2N1C=O` (centres undefined), for which the inhibition worked out at 46% in experiment [1] and 23.6% in experiment [2].

As for `C[C@H]1CCc2cc(F)ccc2N1C=O`, the inhibition entry in experiment [2] is “Active”. Regarding `C[C@H]1CCc2c(cc(Br)c(F)c2Br)N1C=S`, the IC50 in experiment [3] was above 100 µM. With `CC1CCc2c(ccc(F)c2Br)N1C=O` (centres undefined), the inhibition in experiment [1] was determined as 42%; in experiment [2] it was 15.8%. Regarding `CC1CCc2c(cc(Br)c(F)c2Br)N1C=O` (centres undefined), the inhibition in experiment [1] was found to be 88.3%; in experiment [2] it was 58.1%.

As to `C[C@H]1CCc2c(ccc(F)c2Br)N1C=O`, the inhibition result in experiment [2] is “Active”. For the compound `C[C@@H]1CCc2c(cc(Br)c(F)c2Br)N1C=O`, the IC50 in experiment [4] is 22.3 µM; in experiment [3], 3.3 µM. As to `C[C@@H]1CCc2cc(F)ccc2N1C=O`, the inhibition entry in experiment [2] was “Active”.

As for `C[C@@H]1CCc2c(ccc(F)c2Br)N1C=O`, in experiment [2], the inhibition entry is “Active”. The same measure, in the same setting: in the case of `C[C@@H]1CCc2c(cc(Br)c(F)c2Br)N1` it was “Active”.
